In publication PMC10617019 (Nature cell biology, 2023):

Legend:
[1] = system: RIPK1 proline hydroxylation (EGLN); assay: RIPK1 proline hydroxylation in cells, pan-hydroxylation antibody; type: cell-based, murine; details: MEFs with Flag-mRIPK1; CoCl2 400 μM, 16 h
In short: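 MEFs were transduced with a Flag-mouse RIPK1 expression vector for 24 h, then treated with CoCl2 (400 μM) for a further 16 h. Lysates were immunoprecipitated with anti-Flag and the complexes immunoblotted with an anti-pan-hydroxylation antibody. Three independent experiments were run.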

[2] = system: RIPK1, RIPK3 and MLKL activation; assay: RIPK1, RIPK3 and MLKL activation by EGLN inhibitors; type: cell-based, mouse; details: MEFs; for hallmarks of RIPK1, RIPK3 and MLKL activation, inhibitor alone: immunoblotting; for concentration needed to activate RIPK1 and necroptosis: concentration series
Vhl knockout MEFs = assay: hypoxia-induced necroptosis in Vhl-deleted MEFs; type: cell-based, mouse; details: 1% O2; Nec-1s printed as 25 M; propidium iodide uptake; n = 3
THP-1 cells = assay: hypoxia-induced cell death, THP-1; type: cell-based; details: 1% O2, 48 h; propidium iodide uptake; n = 3
In short: (§1)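 Jurkat, THP-1 and primary fibroblasts were exposed to 1% O2 for 48 h. Cell death was measured by propidium iodide uptake, counting PI-positive and total cells under an inverted fluorescence microscope. Values are mean ± s.d., n = 3 biological samples, compared by unpaired two-tailed t-test.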

Vhl LKO mice (liver) = assay: Nec-1s in Vhl LKO mice; type: in vivo, mouse; details: Nec-1s in drinking water, 7 days; n = 6
[3] = system: human skin fibroblast cells; assay: hypoxia-induced cell death, human skin fibroblasts; type: cell-based; details: 1% O2, 48 h; primary fibroblasts; propidium iodide uptake; n = 3
In short: as §1

[4] = system: human RIPK1 and RIPK1-P195A mutant; assay: p-RIPK1-S166 in 293T cells overexpressing WT or P195A RIPK1; type: cell-based; details: overexpressed RIPK1, 10 μM Nec-1s, n = 3
HT-29 cells [5] = assay: hypoxia-induced cell death, HT-29; type: cell-based; details: 1% O2; Nec-1s 25 μM; propidium iodide uptake; n = 3
In short: (§2)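 HT-29 and L929 cells were held at 1% O2 with or without 25 μM Nec-1s; L929 were kept in DMEM with 10% FBS and 1% penicillin/streptomycin. Cell death was measured by propidium iodide uptake, counting PI-positive and total cells under an inverted fluorescence microscope. Values are mean ± s.d., n = 3 biological samples.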

Egln1−/− MEFs = assay: TSZ- or TNFα/5z7-induced cell death, Egln1−/− MEFs; type: cell-based, mouse; details: induced by TSZ or by TNFα + 5z7 (200 nM); n = 3
In short: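 Knockout MEFs were given TNFα 10 ng/mL + SM164 50 nM + zVAD.fmk 20 μM, or TNFα 10 ng/mL + 5z7 200 nM, each ± RIPK1-inhibitor test compound. TSZ death was read by PI uptake: PI-positive and total cells counted by fluorescence microscopy. TNFα/5z7 viability was read by ATP-Glo luminescence, background-subtracted, as % of untreated wells. n = 3 biological samples, mean ± s.d., two-way ANOVA.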

Jurkat cells = assay: hypoxia-induced cell death, Jurkat; type: cell-based; details: 1% O2, 48 h; propidium iodide uptake; n = 3
In short: as §1

primary Ripk1 P196A MEFs = assay: TSZ or TNFα/SM-164-induced cell death and p-RIPK1-S166 in Ripk1 P196A MEFs; type: cell-based, mouse; details: Nec-1s 20 μM, n = 3
L929 cells = assay: hypoxia-induced cell death, L929; type: cell-based; details: 1% O2; Nec-1s 25 μM; propidium iodide uptake; n = 3
In short: as §2

Ripk1 P196A/P196A mice = assay: Nec-1s in Ripk1 P196A/P196A mice; type: in vivo, mouse; details: Nec-1s in drinking water, 7 d; n = 5-6
786-O cells = assay: TNFα/5z7/SM-164-induced RDA in 786-O cells; type: cell-based; details: Nec-1s 10 μM; TNFα 10 ng/mL; SM-164 50 nM; 5z7 500 nM; n = 3
In short: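 VHL-deficient 786-O cells were treated with TNFα, 5z7 and SM-164, with or without Nec-1s, for different times. Viability was read by ATP-Glo luminescence, expressed as a percentage of untreated wells after subtracting the blank-well background.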

WT RIPK1 = assay: in vitro kinase assay, WT RIPK1; type: biochemical, human; details: 100 μM ATP, 30 °C, 30 min, p-RIPK1-S166 immunoblot
mutant RIPK1-P195A = assay: in vitro kinase assay, RIPK1-P195A; type: biochemical, human; details: 100 μM ATP, 30 °C, 30 min, p-RIPK1-S166 immunoblot
[6] = system: WT and Ripk1 P196A/P196A mice; assay: FG-4592 in WT and Ripk1 P196A/P196A mice; type: in vivo; details: FG-4592 25 mg kg^−1 i.p., 7 days
Mlkl knockout cells = assay: FG-4592-induced cell death in WT and Mlkl knockout cells; type: cell-based; details: n = 3
MEFs [7] = assay: cell death with EGLN inhibitor, MEFs; type: cell-based, mouse
In short: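 MEFs in DMEM/10% FBS/1% penicillin-streptomycin were treated with graded test compound concentrations. Cell death was measured by propidium iodide uptake, counting PI-positive versus total cells by fluorescence microscopy (mean ± s.d., n = 3 biological samples). p-RIPK1-S166 and p-MLKL-S345 were immunoblotted across the concentration series after 48 h, and at 400 μM over a time course.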

[8] = system: Pro195 hydroxylation of RIPK1; assay: RIPK1 Pro195/Pro196 hydroxylation in cells; type: cell-based; details: high doses only
WT mice (liver) = assay: FG-4592 in vivo, WT mice: liver damage, RIPK1 activation, cell death, cytokines
HT-29 cells [9] = assay: RIPK1 activation and necroptosis by FG-4592, HT-29 cells; type: cell-based
[10] = system: proline hydroxylation of RIPK1 at Pro196; assay: RIPK1 Pro196 hydroxylation in mouse liver in vivo; details: WT mouse liver; i.p. 50 or 250 mg kg^−1 every 24 h for 2 d; n = 3
MEFs [11] = assay: TSZ-induced cell death with FG-4592, MEFs; type: cell-based, mouse; details: FG-4592 200 μM; TNFα 10 ng/mL, SM164 50 nM, zVAD.fmk 20 μM; n = 3
In short: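 MEFs were given TNFα 10 ng/mL, SM164 50 nM and zVAD.fmk 20 μM, with or without test compound at 200 μM. Cell death was read by propidium iodide uptake: PI-positive and total cells were counted under an inverted fluorescence microscope. n = 3 biological independent samples, mean ± s.d., two-way ANOVA.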

EGLN1 = assay: in vitro hydroxylation assay with recombinant EGLN1; type: biochemical; details: 37 °C, 1 h, pH 7.5, 50 μM EGLN1, 100 μM substrate; mass spectrometry
monocytes = details: cited from earlier work
cIAP1 = details: cited from earlier work
[12] = system: pVHL interaction with RIPK1; assay: pVHL-RIPK1 interaction in cells; type: cell-based; details: DFO 200 μM; co-immunoprecipitation
In short: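 RIPK1⁻/⁻ HT-29 cells were infected with expression vectors and treated with DFO 200 μM. Immunocomplexes were washed three times (20 mM Tris pH 8.0, 100 mM NaCl, 1 mM EDTA, 0.5% NP-40), resolved by SDS-PAGE and immunoblotted.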

Compound: [Cl][Co][Cl] [CoCl2, cobalt chloride]
- RIPK1 proline hydroxylation (pan-hydroxylation antibody) [1]: could be blocked
- hallmarks of RIPK1, RIPK3 and MLKL activation, inhibitor alone [2]: showed the hallmarks of RIPK1, RIPK3 and MLKL activation
- concentration needed to activate RIPK1 and necroptosis [2]: Only high concentrations

Compound: CN1C(=O)NC(Cc2c[nH]c3c(Cl)cccc23)C1=O (centres unmarked) [Nec-1s, necrostatin-1s]
- hypoxia-induced necroptosis in Vhl-deleted MEFs with Nec-1s (Vhl knockout MEFs): could be decreased with the administration of Nec-1s
- hypoxia-induced cell death with Nec-1s (THP-1 cells): decreased
- RIPK1 activation, cell death and inflammation in Vhl LKO mice (Vhl LKO mice (liver)): blocked RIPK1 activation, cell death and inflammation in Vhl hepatocyte-specific knockout mice
- hypoxia-induced cell death with Nec-1s [3]: decreased
- inhibition of p-RIPK1-S166 (WT and P195A RIPK1) [4]: effectively inhibited
- hypoxia-induced cell death with Nec-1s (HT-29 cells [5]): decreased
- cell death of Egln1−/− MEFs with Nec-1s (Egln1−/− MEFs): blocked the cell death of Egln1^−/− MEFs induced by either TSZ or a combination of TNFα and 5z7
- hypoxia-induced cell death with Nec-1s (Jurkat cells): decreased
- increased cell death and RIPK1 activation with Nec-1s (primary Ripk1 P196A MEFs): both the increased cell death and RIPK1 activation were inhibited
- hypoxia-induced cell death with Nec-1s (L929 cells): decreased
- cell death and inflammation in Ripk1 P196A/P196A mice with Nec-1s (Ripk1 P196A/P196A mice): decreased cell death and inflammation in Ripk1^P196A/P196A mice
- RDA induced by TNFα, 5z7 and SM-164 with Nec-1s (786-O cells): could be blocked by Nec-1s

Compound: recombinant pVHL: purified recombinant von Hippel–Lindau protein
- inhibition of RIPK1 kinase activity (WT RIPK1): could dramatically inhibit induction of the kinase activity of WT RIPK1
- inhibition of RIPK1 kinase activity (mutant RIPK1-P195A): but not mutant RIPK1-P195A

Compound: Cc1nc(C(=O)NCC(=O)O)c(O)c2ccc(Oc3ccccc3)cc12 [FG-4592]
- HIF pathway induction, RIPK1 activation and cell death [6]: can only induce the HIF pathway, without induction of RIPK1 activation and cell death
- effect of Mlkl deletion on FG-4592-induced cell death (Mlkl knockout cells): deletion of Mlkl decreased cell death induced by FG-4592 treatment
- sensitization to hypoxia-induced cell death (MEFs [7]; 1% O2 with or without 200 μM FG-4592, n = 3): could sensitize cell death induced by hypoxia
- RIPK1 activation and necroptosis (MEFs [7]; MEFs, relatively high concentration, up to 400 μM at indicated times, 48 h): activated RIPK1 and induced necroptosis
- concentration needed to activate RIPK1 and necroptosis [2]: Only high concentrations
- RIPK1 hydroxylation, RIPK1 activity and cell death, dose dependence [8]: led to a decrease in the hydroxylation of RIPK1 and corresponding increases in RIPK1 activity and cell death
- liver damage, TUNEL^+ cells and p-RIPK1-S166 in liver (WT mice (liver); FG-4592 250 mg kg^−1 i.p., every 24 h for 2 d): caused substantial liver damage, with a large number of TUNEL^+ cells and increased p-RIPK1-S166
- RIPK1 activation or cell death in liver (WT mice (liver); FG-4592 25 or 50 mg kg^−1 i.p., n = 5): did not induce RIPK1 activation or cell death
- RIPK1 activation and necroptosis (HT-29 cells [9]; relatively high concentration): activated RIPK1 and induced necroptosis
- RIPK1 Pro196 hydroxylation in vivo [10]: can also reduce the proline hydroxylation of RIPK1 at Pro196 in vivo
- sensitization to TSZ-induced cell death (MEFs [11]): could sensitize cells to cell death induced by TSZ treatment

Compound: KNGGTLYYMAPEHLNDVNAKP [synthetic RIPK1 peptide]
- hydroxylation by recombinant EGLN1 (EGLN1): recombinant EGLN1 hydroxylated a synthetic RIPK1 peptide containing Pro195

Compound: COC(=O)CNC(=O)C(=O)OC [dimethyloxalylglycine]
- RIPK1 activation and caspase-independent cell death (monocytes): induce RIPK1 activation and caspase-independent cell death in monocytes
- cIAP1 expression (cIAP1): caused a decrease in cellular inhibitor of apoptosis protein-1 (cIAP1) expression

Compound: COc1nccnc1NS(=O)(=O)c1ccc(NC(=O)/C=C/c2ccc([N+](=O)[O-])s2)cc1 [necrosulfonamide]
- suppression of FG-4592-induced cell death (HT-29 cells [9]; 10 μM necrosulfonamide, 48 h, n = 3): can also suppress cell death induced by treatment with FG-4592 in HT-29 cells

Compound: CC(=O)N(O)CCCCCNC(=O)CCC(=O)N(O)CCCCCNC(=O)CCC(=O)N(O)CCCCCN [DFO, deferoxamine]
- hallmarks of RIPK1, RIPK3 and MLKL activation, inhibitor alone [2]: showed the hallmarks of RIPK1, RIPK3 and MLKL activation
- concentration needed to activate RIPK1 and necroptosis [2]: Only high concentrations
- pVHL interaction with RIPK1 [12]: markedly decreased pVHL interaction with RIPK1 in cells
